In ChEMBL document CHEMBL1121680, “2,4-Diamino-5-benzylpyrimidines and analogues as antibacterial agents. 5. 3',5'-Dimethoxy-4'-substituted-benzyl analogues of trimethoprim” (J Med Chem, 1981):
Values belong to the compound of their own block, whether it stands above or below them.

Key:
[1] = target: T1, Dihydrofolate reductase (Rattus norvegicus, UniProt Q920D2); test: Inhibition of rat liver Dihydrofolate reductase.; settings: read-out: I50
T1 sequence (Q920D2 whole entry): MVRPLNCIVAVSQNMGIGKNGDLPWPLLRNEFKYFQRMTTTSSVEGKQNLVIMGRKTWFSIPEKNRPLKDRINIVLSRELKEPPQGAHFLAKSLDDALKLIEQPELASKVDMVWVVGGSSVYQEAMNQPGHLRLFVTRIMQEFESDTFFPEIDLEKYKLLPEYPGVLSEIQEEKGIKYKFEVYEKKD

[2] = target: T2, Dihydrofolate reductase (Rattus norvegicus) (UniProt Q920D2); test: Compound was tested for inhibitory activity against Dihydrofolate reductase of rat liver at 1000 µM; settings: 1000 M
T2 sequence (whole entry): T1 sequence (Q920D2 whole entry)

[3] = target: T2, Dihydrofolate reductase (Rattus norvegicus); test: Compound was tested for inhibitory activity against Dihydrofolate reductase of rat liver at 40000 M
[4] = target: T2, Dihydrofolate reductase (Rattus norvegicus); test: Compound was tested for inhibitory activity against Dihydrofolate reductase of rat liver at 29000 M
[5] = target: T2, Dihydrofolate reductase (Rattus norvegicus); test: Percent inhibition of compound against Dihydrofolate Reductase(DHFR) of rat liver at 40000 M
[6] = target: T2, Dihydrofolate reductase (Rattus norvegicus); test: Compound was tested for inhibitory activity against Dihydrofolate reductase of rat liver at 10000 M
[7] = target: T1, Dihydrofolate reductase; test: Compound was tested for inhibitory activity against Dihydrofolate Reductase(DHFR) of rat liver; settings: read-out: I50
[8] = tested on: Escherichia coli; test: Antimicrobial activity against Escherichia coli CN348 in mice in experiment 1; type: functional, Mus musculus
[9] = tested on: Escherichia coli; test: Antimicrobial activity against Escherichia coli CN348 in mice in experiment 2; type: functional, Mus musculus
[10] = tested on: Escherichia coli; test: Antimicrobial activity against Escherichia coli CN348 in mice in experiment 3; type: functional, Mus musculus
[11] = tested on: Klebsiella pneumoniae; test: Antimicrobial activity against Klebsiella pneumoniae CN3632 in mice in experiment 1; type: functional, Mus musculus
[12] = tested on: Klebsiella pneumoniae; test: Antimicrobial activity against Klebsiella pneumoniae CN3632 in mice in experiment 2; type: functional, Mus musculus
[13] = tested on: Klebsiella pneumoniae; test: Antimicrobial activity against Klebsiella pneumoniae CN3632 in mice in experiment 3; type: functional, Mus musculus
[14] = tested on: Mus musculus; test: Concentration of compound in serum of mouse 10 min after oral administration of 10 mg dose; type: functional, organism-based
Outline: (§1)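 Single po dose (10 or 2 mg per mouse) to groups of three mice (18–20 g); ~0.2 mL blood drawn from supraorbital plexus at 10–360 min and pooled; serum drug level assayed microbiologically with Bacillus pumilus as test organism. Half-life calculated from curve slopes once compound apparently evenly distributed.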

[15] = tested on: Mus musculus; test: Concentration of compound in serum of mouse 10 min after oral administration of 2 mg dose; type: functional, organism-based; outline: as §1
[16] = tested on: Mus musculus; test: Concentration of compound in serum of mouse 180 min after oral administration of 10 mg dose; type: functional, organism-based; outline: as §1
[17] = tested on: Mus musculus; test: Concentration of compound in serum of mouse 180 min after oral administration of 2 mg dose; type: functional, organism-based; outline: as §1
[18] = tested on: Mus musculus; test: Concentration of compound in serum of mouse 30 min after oral administration of 10 mg dose; type: functional, organism-based; outline: as §1
[19] = tested on: Mus musculus; test: Concentration of compound in serum of mouse 360 min after oral administration of 10 mg dose; type: functional, organism-based; outline: as §1
[20] = tested on: Mus musculus; test: Concentration of compound in serum of mouse 360 min after oral administration of 2 mg dose; type: functional, organism-based; outline: as §1
[21] = tested on: Mus musculus; test: Concentration of compound in serum of mouse 90 min after oral administration of 10 mg dose; type: functional, organism-based; outline: as §1
[22] = tested on: Mus musculus; test: Concentration of compound in serum of mouse 90 min after oral administration of 2 mg dose; type: functional, organism-based; outline: as §1
[23] = tested on: Mus musculus; test: Half-life in serum of mice after oral administration of 2 mg dose; type: functional, organism-based; outline: as §1
[24] = tested on: Proteus vulgaris; test: Antimicrobial activity against Proteus vulgaris CN329 in mice in experiment 1; type: functional, Mus musculus
[25] = tested on: Proteus vulgaris; test: Antimicrobial activity against Proteus vulgaris CN329 in mice in experiment 2; type: functional, Mus musculus
[26] = tested on: Staphylococcus aureus; test: Antimicrobial activity against Staphylococcus aureus CN491 in mice in experiment 1; type: functional, Mus musculus
[27] = tested on: Staphylococcus aureus; test: Antimicrobial activity against Staphylococcus aureus CN491 in mice in experiment 2; type: functional, Mus musculus
[28] = tested on: Staphylococcus aureus; test: Antimicrobial activity against Staphylococcus aureus CN491 in mice in experiment 3; type: functional, Mus musculus
[29] = tested on: Streptococcus pyogenes; test: Antimicrobial activity against streptococcus pyogenes CN10 in mice in experiment 1; type: functional, Mus musculus
[30] = tested on: Streptococcus pyogenes; test: Antimicrobial activity against streptococcus pyogenes CN10 in mice in experiment 2; type: functional, Mus musculus
[31] = tested on: Mus musculus; test: Half-life in serum of mice after oral administration of 10 mg dose; type: functional, organism-based; outline: as §1
[32] = tested on: Streptococcus pyogenes; test: Antimicrobial activity against streptococcus pyogenes CN10 in mice in experiment 3; type: functional, Mus musculus
[33] = target: T1, Dihydrofolate reductase; test: Compound was tested for inhibitory activity against Dihydrofolate Reductase of rat liver; settings: read-out: I50
[34] = target: T3, Dihydrofolate reductase (Escherichia coli, UniProt P0ABQ4); test: Compound was tested for inhibitory activity against Dihydrofolate reductase of E. coli; Value ranges from 0.5-0.7M; settings: read-out: I50
T3 sequence (P0ABQ4 whole entry): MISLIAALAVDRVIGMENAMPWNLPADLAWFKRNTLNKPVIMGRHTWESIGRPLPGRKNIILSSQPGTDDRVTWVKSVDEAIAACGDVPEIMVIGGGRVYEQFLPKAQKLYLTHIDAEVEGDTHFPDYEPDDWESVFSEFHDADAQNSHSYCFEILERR

[35] = target: T2, Dihydrofolate reductase (Rattus norvegicus); test: Compound was tested for inhibitory activity against Dihydrofolate reductase of rat liver at 10000; settings: concentration not given here

Structure (SMILES): CCc1c(OC)cc(Cc2cnc(N)nc2N)cc1OC
IC50 [1]: 200 µM

Structure (SMILES): COc1cc(Cc2cnc(N)nc2N)cc(OC)c1OCCCCCCN
IC50 [1]: 560 µM

Structure (SMILES): COc1cc(Cc2cnc(N)nc2N)cc(OC)c1Oc1ccc(N)cc1
inhibition [2]: 8%

Structure (SMILES): CCOC(=O)COc1c(OC)cc(Cc2cnc(N)nc2N)cc1OC
inhibition [3]: 12%

Structure (SMILES): COc1cc(Cc2cnc(N)nc2N)cc(OC)c1OCCCl
IC50 [1]: 600 µM

Structure (SMILES): COc1cc(Cc2cnc(N)nc2N)cc(OC)c1Oc1ccc(NC(=O)CBr)cc1
inhibition [4]: 37%

Structure (SMILES): COc1cc(Cc2cnc(N)nc2N)cc(OC)c1OC(C)C
inhibition [5]: 9%

Structure (SMILES): CCCCOc1c(OC)cc(Cc2cnc(N)nc2N)cc1OC
IC50 [1]: 580 µM

Structure (SMILES): CCOc1c(OC)cc(Cc2cnc(N)nc2N)cc1OC
IC50 [33]: 620 µM | IC50 [34]: 0.0075 µM

Structure (SMILES): COc1cc(Cc2cnc(N)nc2N)cc(OC)c1OCCN1CCOCC1
IC50 [1]: > 440 µM

Structure (SMILES): CCCCCOc1c(OC)cc(Cc2cnc(N)nc2N)cc1OC
IC50 [1]: 270 µM

The next lines start with results.

IC50 [1]: 69 µM
Structure (SMILES): COc1cc(Cc2cnc(N)nc2N)cc(OC)c1OCCCN1C(=O)c2ccccc2C1=O

inhibition [3]: 36%
Structure (SMILES): COc1cc(Cc2cnc(N)nc2N)cc(OC)c1OCCCN1CCN(C)CC1

inhibition [6]: 39%
Structure (SMILES): COc1cc(Cc2cnc(N)nc2N)cc(OC)c1OCCCN

IC50 [7]: 480 µM
Structure (SMILES): C=CCOc1c(OC)cc(Cc2cnc(N)nc2N)cc1OC
ED50 [8]: 7.5 mg mouse-1 | ED50 [9]: 11 mg mouse-1 | ED50 [10]: >10 mg mouse-1 | ED50 [11]: 4.6 mg mouse-1 | ED50 [12]: 10 mg mouse-1 | ED50 [13]: >10 mg mouse-1 | Concentration [14]: 84 µg/mL | Concentration [15]: 18 µg/mL | Concentration [16]: 27 µg/mL | Concentration [17]: 0.26 µg/mL | Concentration [18]: 59 µg/mL | Concentration [19]: 2.8 µg/mL | Concentration [20]: < 0.1 µg/mL | Concentration [21]: 51 µg/mL | Concentration [22]: 1 µg/mL | T1/2 [23]: 21 min | ED50 [24]: 10 mg mouse-1 | ED50 [25]: >10 mg mouse-1 | ED50 [26]: 2.5 mg mouse-1 | ED50 [27]: >10 mg mouse-1 | ED50 [28]: 8.1 mg mouse-1 | ED50 [29]: 12 mg mouse-1 | ED50 [30]: 4.3 mg mouse-1 | T1/2 [31]: 66 min | ED50 [32]: 5.1 mg mouse-1

IC50 [1]: 15 µM
Structure (SMILES): COc1cc(COc2c(OC)cc(Cc3cnc(N)nc3N)cc2OC)cc(OC)c1OC

IC50 [33]: 250 µM
Structure (SMILES): CCCOc1c(OC)cc(Cc2cnc(N)nc2N)cc1OC

inhibition [35]: 24%
Structure (SMILES): COc1cc(Cc2cnc(N)nc2N)cc(OC)c1OCCCO
